Data on seven molecules can be found in ChEMBL document CHEMBL4346686, “Discovery and biological evaluation of novel androgen receptor antagonist for castration-resistant prostate cancer” (Eur J Med Chem, 2019).

A word on the IC50: it is the concentration that gives 50% inhibition. What is called inhibition is the share of the control response that was lost under treatment. Usually TGI stands for how far tumour growth fell short of that in controls.

Calls of active or inactive are those of the source. No cut-off for these calls is given here.

The nature of data set [1]: Antiproliferative activity against human LNCaP-AR cells assessed as reduction in cell viability incubated for 6 days by CCK8 assay. Type of data set: functional, cell-based. Conditions: 144 h. The essentials: (§1)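 Cells seeded (2×10^4 per well for VCaP, 1–3×10^3 for the others) and compound added after 24 h as a 9-point, 3-fold serial dilution. Exposure 6 days, then CCK-8 for 1–4 h and absorbance at 450 nm. IC50 from curve fit, mean of at least two independent experiments run in duplicate.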
Background: Tetrazolium dyes change colour on reduction, which living cells bring about.

Data set [2] deals with CWR22R. Briefly: Antiproliferative activity against human 22Rv1 cells assessed as reduction in cell viability incubated for 6 days by CCK8 assay. The class given is functional, cell-based. Conditions: 22Rv1, 144 h. The essentials:
as §1

The test system of data set [3] is L02. The data set can be described thus: Antiproliferative activity against human L02 cells assessed as reduction in cell viability incubated for 6 days by CCK8 assay. The class given is cell-based. As to conditions: L02, 144 h. The method, boiled down: as §1
Data set [4] has as its system PC-3. The data set can be described thus: Antiproliferative activity against human PC3 cells assessed as reduction in cell viability incubated for 6 days by CCK8 assay. The class given is functional, cell-based. Conditions: PC-3, 144 h. The method, boiled down:
as §1

In data set [5] the target is T1, Androgen receptor (Homo sapiens) (UniProt P10275).
T1 sequence (whole entry): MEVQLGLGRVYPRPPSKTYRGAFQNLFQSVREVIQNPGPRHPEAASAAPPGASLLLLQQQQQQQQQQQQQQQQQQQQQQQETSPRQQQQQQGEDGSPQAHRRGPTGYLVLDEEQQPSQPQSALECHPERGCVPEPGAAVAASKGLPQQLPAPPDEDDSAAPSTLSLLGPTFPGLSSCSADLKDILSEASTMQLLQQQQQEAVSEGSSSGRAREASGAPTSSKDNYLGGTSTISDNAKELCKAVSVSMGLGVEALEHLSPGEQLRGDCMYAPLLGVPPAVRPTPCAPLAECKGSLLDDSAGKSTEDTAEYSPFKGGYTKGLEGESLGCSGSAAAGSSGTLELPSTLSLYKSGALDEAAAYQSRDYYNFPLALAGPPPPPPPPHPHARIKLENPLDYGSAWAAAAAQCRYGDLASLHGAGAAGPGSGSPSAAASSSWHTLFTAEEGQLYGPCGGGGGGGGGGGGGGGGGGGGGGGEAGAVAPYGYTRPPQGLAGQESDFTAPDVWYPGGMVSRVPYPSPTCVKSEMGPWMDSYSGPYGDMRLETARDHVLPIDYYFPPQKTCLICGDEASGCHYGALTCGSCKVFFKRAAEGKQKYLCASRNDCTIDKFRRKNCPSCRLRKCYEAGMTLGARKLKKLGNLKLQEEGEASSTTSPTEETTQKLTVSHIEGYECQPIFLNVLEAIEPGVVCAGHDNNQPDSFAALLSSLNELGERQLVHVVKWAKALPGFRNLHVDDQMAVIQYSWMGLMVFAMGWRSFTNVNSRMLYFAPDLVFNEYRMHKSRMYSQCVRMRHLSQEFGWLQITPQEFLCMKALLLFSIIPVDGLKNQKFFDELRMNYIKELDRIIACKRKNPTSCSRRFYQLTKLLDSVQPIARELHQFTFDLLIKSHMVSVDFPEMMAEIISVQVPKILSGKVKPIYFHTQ
Briefly: Antagonist activity at androgen receptor in human VCaP cells assessed as inhibition of R1881-induced FKBP5 mRNA expression at 5 uM after 24 hrs by qRT-PCR analysis. Type of data set: cell-based. The essentials:
(§2)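 VCaP cells kept 48 h in DMEM with 5% charcoal-stripped FBS, then treated 24 h with compound plus 0.2 nM R1881. RNA extracted with TRIzol, reverse-transcribed, and PSA or FKBP5 mRNA quantified by qRT-PCR normalized to GAPDH. Expressed relative to DMSO-treated samples; mean ± SD, n = 3, two-tailed t-test.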
Background: In qPCR the cycle at which signal appears reflects the starting amount.

In data set [6] the test system is VCaP. Briefly: Antiproliferative activity against human VCaP cells assessed as reduction in cell viability incubated for 6 days by CCK8 assay. The class given is functional, cell-based. Conditions: 144 h. The method, boiled down: as §1
Data set [7] addresses T1, Androgen receptor (Homo sapiens). Briefly: Antagonist activity at androgen receptor in human VCaP cells assessed as inhibition of R1881-induced PSA mRNA expression at 5 uM after 24 hrs by qRT-PCR analysis. The class given is cell-based. The essentials: as §2
In data set [8] the test system is VCaP. Briefly: Antitumor activity against human VCaP cells xenografted in BALB/c nude mouse assessed as inhibition of tumor growth at 30 mg/kg, po qd administered for 40 days relative to control. Type of data set: functional. The method, boiled down: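 Male BALB/c nude mice, 5 weeks old, s.c. 1 × 10^7 VCaP cells in DMEM/Matrigel (1:1). Castrated under Nembutal at 150–200 mm3 and randomized (n = 8–10). Once tumors regrew to 200–350 mm3, oral 30 mg/kg qd for 40 days. TGI = [1 − (T − T0)/(C − C0)] × 100 from mean tumor volumes on first and last treatment days.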

Data set [9] can be described thus: Toxicity in BALB/c nude mouse xenografted with human VCaP cells assessed as weight loss at 30 mg/kg, po qd administered for 40 days relative to control. Type of data set: organism-based. As to conditions: in vivo, 960 h.
Data set [10] addresses T2, Steroid 17-alpha-hydroxylase/17,20 lyase (Homo sapiens, UniProt P05093).
T2 sequence (P05093 whole entry): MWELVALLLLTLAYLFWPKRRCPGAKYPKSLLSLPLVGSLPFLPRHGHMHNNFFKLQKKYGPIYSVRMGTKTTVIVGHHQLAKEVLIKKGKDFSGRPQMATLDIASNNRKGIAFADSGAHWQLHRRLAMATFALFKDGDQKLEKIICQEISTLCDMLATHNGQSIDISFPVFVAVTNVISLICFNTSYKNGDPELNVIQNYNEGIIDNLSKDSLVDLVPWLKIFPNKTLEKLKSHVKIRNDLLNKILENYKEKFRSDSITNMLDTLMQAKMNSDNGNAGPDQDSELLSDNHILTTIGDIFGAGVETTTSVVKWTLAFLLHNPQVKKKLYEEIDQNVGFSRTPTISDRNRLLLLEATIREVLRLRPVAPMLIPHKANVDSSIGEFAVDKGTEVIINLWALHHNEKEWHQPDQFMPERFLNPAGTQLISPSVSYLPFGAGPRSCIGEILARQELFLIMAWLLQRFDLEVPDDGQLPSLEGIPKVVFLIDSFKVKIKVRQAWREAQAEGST
The data set can be described thus: Inhibition of C-myc/DDK tagged human CYP17A1 expressed in HEK293T cells assessed as reduction in formation of 17-OHP at 10 uM incubated for 30 mins by LC-MS/MS analysis. The class given is cell-based. Conditions: 0.5 h. The method, boiled down:
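CYP17A1 activity measured as 17α-hydroxyprogesterone formation in 50 mM Tris pH 7.4, 5 mM MgCl2. Incubation 30 min at 37 °C, quenched with 20% trichloroacetic acid; product quantified by LC-MS/MS. Mean ± SD, n = 2.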

As for `CCN(c1ccc(C#N)c(Cl)c1)c1cc(-c2cccnc2)ccc1C`, the IC50 in data set [1] is 0.33 µM; in data set [2] it was 2 µM; in [3], 12.7 µM; in data set [4], 11 µM; in data set [6] it was 1.27 µM. Further, the inhibition entry in data set [5] and in data set [7] was “Active” each time.
With `Cc1ccc(-c2c(C)noc2C)cc1Nc1ccncc1`, the IC50 turned out to be 3.7 µM in [1] and 1.97 µM in data set [6]. Also, the inhibition entry in [5] and in data set [7] was “Active” in each case.
As to `CNC(=O)c1ccc(N2C(=S)N(c3ccc(C#N)c(C(F)(F)F)c3)C(=O)C2(C)C)cc1F` [ENZALUTAMIDE], the TGI in data set [8] is on record as 43%. Besides, the IC50 in [1] is 0.19 µM; in [2], > 30 µM; in [3] it was 17.1 µM; in data set [4], > 30 µM. The Activity entry in data set [9] is given as “Non-Toxic”.
As for `C[C@]12CC[C@H](O)CC1=CC[C@@H]1[C@@H]2CC[C@]2(C)C(c3cccnc3)=CC[C@@H]12` [ABIRATERONE], the inhibition at 10 µM in [10] was 100%.
Consider `CCN(c1ccc(C#N)c(Cl)c1)c1cc(-c2cncnc2)ccc1C`, for which the IC50 is 0.4 µM in [1], > 30 µM in data set [2], > 30 µM in data set [4] and 3.92 µM in data set [6]. Also, the inhibition entry in [5] and in data set [7] was “Active” throughout.
For `C[C@]12CC[C@H](O)CC1=CC[C@@H]1[C@@H]2CC[C@]2(C)C(n3cnc4ccccc43)=CC[C@@H]12` [GALETERONE], in data set [10], the inhibition at 10 µM stood at 50%.
For `CCN(c1ccc(C#N)c(Cl)c1)c1cc(-c2ccnn2C)ccc1C`, the IC50 in data set [1] was found to be 0.17 µM; in [2], 4.33 µM; in data set [3] it was 6.23 µM; in data set [4], 7.29 µM; in data set [6], 1.67 µM. The inhibition result in data set [5] and in [7] was “Active” throughout.
